The results in this text go back to ChEMBL document CHEMBL3865821, “Amino substituted benzimidazo[1,2-a]quinolines: Antiproliferative potency, 3D QSAR study and DNA binding properties” (Eur J Med Chem, 2016).

Active and inactive are the calls of the source. No cut-off for these calls is given here.

Test [1] in a line: Antiproliferative activity against human HCT116 cells after 72 hrs by MTT assay. It is filed as functional, cell-based. The note with it: HCT-116, 72 h. A digest of the protocol: (§1)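 Tumour cells were grown as monolayers in DMEM with 10 % FBS, 2 mM L-glutamine, penicillin and streptomycin at 37 °C under 5 % CO₂. Tenfold dilutions from 10^-8 to 10^-4 M were applied for 72 h, followed by MTT read at 570 nm. IC50 came from linear regression of percentage growth; at least two experiments, quadruplicate points.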

Test [2] can be described thus: Antiproliferative activity against human MCF7 cells after 72 hrs by MTT assay. It is filed as functional, cell-based. The following applies: MCF7, 72 h. A digest of the protocol:
as §1
For orientation: Formazan colour is commonly taken as a measure of viable cells.

Test [3] is described as follows: Antiproliferative activity against human H460 cells after 72 hrs by MTT assay. The test is classed as functional, cell-based. The note with it: NCI-H460, 72 h. A digest of the protocol: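 Tumour cells were grown as monolayers in DMEM with 10 % FBS, 2 mM L-glutamine, penicillin and streptomycin at 37 °C under 5 % CO₂. They were seeded at 3×10^4 cells/mL (HCT 116, H460) or 5×10^4 cells/mL (MCF-7). Tenfold dilutions from 10^-8 to 10^-4 M were applied for 72 h, followed by MTT read at 570 nm. IC50 came from linear regression of percentage growth; at least two experiments, quadruplicate points.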

Test [4] can be described thus: Binding affinity to duplex calf thymus DNA assessed as change in melting temperature at drug/DNA ratio of 0.1 by spectrophotometric analysis.
Test [5] in a line: Binding affinity to duplex calf thymus DNA assessed as change in melting temperature at drug/DNA ratio of 0.05 by spectrophotometric analysis.
The nature of test [6]: Binding affinity to duplex calf thymus DNA assessed as hypsochromic shift at 20 uM by UV/visible spectroscopic analysis. A digest of the protocol:
(§2)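 Compound at 20 μM in BPE buffer (pH 7.1) was titrated with calf-thymus DNA at 1–140 μM in a 10 mm quartz cuvette. Spectra were recorded from 240 to 480 nm against a reference cuvette holding DNA at the same concentration.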

Test [7] is described as follows: Binding affinity to duplex calf thymus DNA assessed as bathochromic shift at 20 uM by UV/visible spectroscopic analysis. The procedure, abridged:
as §2

Test [8] in a line: Binding affinity to 0.5 to 480 uM of duplex […] (unknown origin) at 0.5 to 540 uM by fluorescence spectroscopic analysis. A digest of the protocol: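 Fluorescent compounds at 10 μM in BPE buffer (pH 7.1) were measured with and without rising calf-thymus DNA. Emission was scanned from 400 to 700 nm. K_sv was taken as the slope of the Stern–Volmer plot F₀/F = 1 + K_sv[ct-DNA].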

Test [9] is described as follows: Binding affinity to duplex calf thymus DNA assessed as induction of negative circular dichroic signal at 1 to 60 uM by circular dichroism analysis. A digest of the protocol:
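Calf-thymus DNA at 50 μM was incubated in BPE buffer with or without compound at 1, 5, 10, 20, 30, 40, 50 and 60 μM. CD spectra were recorded from 480 to 230 nm in a 10 mm cell at 20 °C. The compound alone at 60 μM was checked for intrinsic CD.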
For orientation: Circular dichroism is the unequal absorption of left and right circularly polarised light.

The next test concerns Escherichia coli. Description: Binding affinity to negatively supercoiled pUC19 DNA assessed as DNA intercalation by measuring generation of positively supercoiled DNA up to 50 uM preincubated for 15 mins followed by human DNA topoisomerase 1 addition measured after 30 mins by agarose gel electrophoresis. The procedure, abridged:
(§3)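 Supercoiled pUC19 plasmid was treated with human topoisomerase I, alone or with compound, and topoisomers were resolved by agarose gel electrophoresis. Poisoning, seen as nicked plasmid, was assessed on ethidium bromide-containing agarose gels at up to 100 μM compound.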

Test [10] can be described thus: Binding affinity to radiolabeled 265bp DNA (unknown origin) at 0.5 to 50 uM by DNase 1 footprinting analysis.
Test [11] is described as follows: Antiproliferative activity against human shGFP-fused HMLE cells after 72 hrs by MTT assay. It is filed as cell-based. The procedure, abridged:
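HMLE-shGFP cells were kept in a 1:1 mix of DMEM + 10 % FBS with insulin, hydrocortisone and HuMEC medium at 37 °C, 5 % CO₂. Agents were given as tenfold dilutions from 10^-8 to 10^-4 M for 72 h, then MTT absorbance was read at 570 nm. IC50 was interpolated by linear regression of percentage growth; at least two experiments, each point in quadruplicate.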

The nature of test [12]: Binding affinity to duplex calf thymus DNA assessed as change in melting temperature at drug/DNA ratio of 0.5 by spectrophotometric analysis. A digest of the protocol:
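Calf-thymus DNA at 20 μM was heated with or without compound at 10 or 20 μM (drug/base-pair ratio 0.5 or 1) in BPE buffer (6 mM Na₂HPO₄, 2 mM NaH₂PO₄, 1 mM EDTA, pH 7.1). A260 was read every minute from 20 to 100 °C, rising 1 °C per min, and ΔTm was derived.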

Test [13] in a line: Binding affinity to duplex calf thymus DNA assessed as change in melting temperature at drug/DNA ratio of 0.25 by spectrophotometric analysis.
Test [14] deals with T1, DNA topoisomerase 1 (Homo sapiens) (UniProt P11387).
T1 sequence (whole entry): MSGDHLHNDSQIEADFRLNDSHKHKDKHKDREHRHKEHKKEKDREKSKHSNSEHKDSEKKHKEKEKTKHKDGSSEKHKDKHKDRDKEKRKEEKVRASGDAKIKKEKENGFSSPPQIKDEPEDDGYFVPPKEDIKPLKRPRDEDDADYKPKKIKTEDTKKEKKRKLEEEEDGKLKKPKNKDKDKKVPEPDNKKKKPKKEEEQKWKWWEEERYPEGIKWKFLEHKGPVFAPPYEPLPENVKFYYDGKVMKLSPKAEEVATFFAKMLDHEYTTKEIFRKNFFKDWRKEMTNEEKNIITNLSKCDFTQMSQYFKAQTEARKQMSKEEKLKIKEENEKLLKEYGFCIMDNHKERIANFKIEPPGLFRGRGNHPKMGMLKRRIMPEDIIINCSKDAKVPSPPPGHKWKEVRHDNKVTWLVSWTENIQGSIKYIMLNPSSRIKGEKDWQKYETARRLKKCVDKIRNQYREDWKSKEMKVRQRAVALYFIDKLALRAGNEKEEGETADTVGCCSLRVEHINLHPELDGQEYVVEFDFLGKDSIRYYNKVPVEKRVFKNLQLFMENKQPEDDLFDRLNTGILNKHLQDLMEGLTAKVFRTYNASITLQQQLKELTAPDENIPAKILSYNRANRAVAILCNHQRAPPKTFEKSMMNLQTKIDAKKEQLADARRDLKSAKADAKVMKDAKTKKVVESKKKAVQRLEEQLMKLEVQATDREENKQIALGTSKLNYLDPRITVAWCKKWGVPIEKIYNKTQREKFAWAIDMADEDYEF
Description: Poison activity at human DNA topoisomerase 1 assessed as increase in intensity of nicked form of DNA at 100 uM using pUC19 supercoiled plasmid DNA as substrate preincubated for 15 mins followed by DNA topoisomerase 1 addition measured after 30 mins by agarose gel electrophoresis. A digest of the protocol: as §3

For the compound `C[N+]1(C)CCN(c2ccc3c(N4CC[N+](C)(C)CC4)c(C#N)c4nc5ccccc5n4c3c2)CC1`, the IC50 was greater than 100 µM in test [1] (read-out: IC50); greater than 100 µM in [1] (read-out: pIC50 (converted)); greater than 100 µM in test [2] (read-out: IC50); 500 µM in test [2] (read-out: pIC50 (converted)); greater than 100 µM in [3] (read-out: IC50); 500 µM in test [3] (read-out: pIC50 (converted)). Further, the thermal shift (ΔTm) – broadly, the change in melting temperature against a reference sample – came out at 20.7 °C in test [4] and 2.1 °C in [5]. Also, the outcome in test [6], in [7], in [8], in test [9] and in test [10] was Active. Besides, the inhibition result in the test with Escherichia coli was “Active”.
As for `N#Cc1c(N2CCNCC2)c2ccc(N3CCNCC3)cc2n2c1nc1ccccc12`, the IC50 in test [1] (read-out: IC50) is 1.5 µM; in test [1] (read-out: pIC50 (converted)), 1.5 µM; in test [2] (read-out: IC50) it was 1 µM; in test [2] (read-out: pIC50 (converted)) it was 1 µM; in test [3] (read-out: IC50), 4 µM; in [3] (read-out: pIC50 (converted)), 4 µM. This compound had an IC50 in [11] of 2 µM. The thermal shift (ΔTm) was determined as 20.1 °C in test [12], 15.9 °C in test [13] and 5.1 °C in [4]. Besides, the outcome in test [6], in test [7], in [8], in test [9] and in test [10] was Active. Besides, the inhibition entry with Escherichia coli was “Active”.
Take `N#Cc1c(N2CCCC2)c2ccc(N3CCCC3)cc2n2c1nc1ccccc12`: the IC50 in test [1] (read-out: IC50) is 2 µM; in test [1] (read-out: pIC50 (converted)) it was 2 µM; in [2] (read-out: IC50), 2 µM; in test [2] (read-out: pIC50 (converted)), 2 µM; in test [3] (read-out: IC50) it was 12 µM; in test [3] (read-out: pIC50 (converted)) it was 12 µM. In addition, the ΔTm in [12] turned out to be 0.6 °C. Further, the result in [14] was Active.
